Results on 98 compounds are retold here after ChEMBL document CHEMBL4513216, “Probing the Open Global Health Chemical Diversity Library for Multistage-Active Starting Points for Next-Generation Antimalarials” (ACS Infect Dis, 2020).

The data set is described as follows: Toxicity liver stage against HepG2, at 10uM. It is filed as cell-based. Set-up: test concentration 10 uM, cell line HepG2-A16-CD81EGFP. The settings on record: human, HepG2-A16-CD81EGFP cells; read-out: INHIBITION
The essentials: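 Uninfected HepG2-A16-CD81EGFP cells, 3 × 10^3 per well, 1536-well, plated on prespotted compound at 10 μM final, parasite-free screening media added to match infected plates; puromycin 10 μM positive, DMSO 0.5% negative; run in parallel with 48 h PbLuc assay at 37 °C, 5% CO2; viability by CellTiter-Glo luminescence, normalized to controls.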
With `Cc1nn(CCC#N)c(C)c1[C@@H]1C=C[C@@H](NCc2cccc(Cl)c2)C1`, the cytotoxicity at 10 µM is -1.45%.
In the case of `CC(C)c1noc(-c2cccc(OCC(N)=O)c2)n1`, the cytotoxicity at 10 µM is -7.39%.
For `COc1cccc(NC(=O)c2nc3ccccc3n(C)c2=O)c1`, the cytotoxicity at 10 µM came to 4.47%.
In the case of `CC1(C)OCC(CNC(=O)c2cnn(-c3cccc(Cl)c3Cl)c2N)O1` (stereo not drawn) it was 1.93%; in that of `Cc1ccc(NC(=O)NCC2(O)CCCC2)cc1C`, -6.8%.
For `Cc1ccccc1CNC(=O)N1CC[C@@H]2CN(C)S(=O)(=O)[C@@H]2CC1`, the cytotoxicity at 10 µM is -0.39%.
Turning to `CCOc1ncnc2c1CCN(C(=O)c1cnccn1)CC2`, the cytotoxicity at 10 µM is -6.13%.
For `CNC(=O)N1CCc2cc(C(=O)NCC3CC3)c(NC(C)C)nc2CC1`, the cytotoxicity at 10 µM was found to be 2.02%.
In the case of `COc1cc(CC(O)CC#N)c(OC)c2c1OCO2` (stereo not drawn), the cytotoxicity at 10 µM was -6.32%.
Take `CC1CCc2nc(O)c(C(=O)NCc3cccc(F)c3)cc2C1` (stereo not drawn): the cytotoxicity at 10 µM worked out at 3.43%.
Regarding `COc1ccccc1NC(=O)c1[nH]nc(C(C)C)c1Br`, the cytotoxicity at 10 µM is 8.24%.
As to `CSCCC(C)NC(=O)c1cccc(-c2n[nH]c(C)n2)c1` (stereo not drawn), the cytotoxicity at 10 µM came to 1.31%.
Take `CCN(CC(=O)NC(C)C)C(=O)c1csc(Cc2ccccc2)n1`: the cytotoxicity at 10 µM was -5.43%.
`NC(=O)C(NC1CCN(Cc2ccc(F)cc2)CC1)c1ccccc1` (stereo not drawn): the cytotoxicity at 10 µM was -5.4%.
Regarding `NC(=O)CCn1ccc(NCc2cc(F)ccc2Br)n1`, the cytotoxicity at 10 µM is -1.91%.
For the compound `Cc1cnn(CC(C)NCC(=O)Nc2ccc(Cl)cn2)c1` (stereo not drawn), the cytotoxicity at 10 µM turned out to be 6.05%.
With `Cc1ccc(-c2csc(-c3cccc(C(=O)O)c3)n2)cc1`, the cytotoxicity at 10 µM was 3.21%.
With `O=C(c1ccc(NCc2cccc(F)c2)cc1)N1CCC(CO)CC1`, the cytotoxicity at 10 µM turned out to be 6.21%.
With `CC(=O)c1cc(C(=O)N2CCN(C)Cc3ccccc32)n(C)c1`, the cytotoxicity at 10 µM worked out at 7.85%.
For `CN(C)C1CCCN(C(=O)NCCC(C)(C)C)C1` (stereo not drawn), the cytotoxicity at 10 µM was -0.317%.
Consider `CCOC(=O)c1cnn(-c2cc(C)ccn2)c1N`, for which the cytotoxicity at 10 µM is 11.3%.
Then `O=C(Cn1cc(Cl)cn1)Nc1ccc2c(c1)OCCCO2`, with 4.98%; and `O=C(CNC(=O)c1ccoc1)NCCOc1ccc2c(c1)CCC2`, with -7.98%.
In the case of `Cc1nsc(N2CCN(CC(=O)NCc3cccnc3)CC2)n1` it was -4.52%; in that of `COc1ccc(OC)c(C(O)CN2CCN(C3CCCC3)CC2)c1` (stereo not drawn), 6.81%.
In the case of `CCc1ccc(C2COCCN2C(=O)NCc2cccc(C#N)c2)o1` (stereo not drawn) it was -0.838%; in that of `Cn1c(Nc2ccc(F)cc2)c(C#N)c(=O)n(C)c1=O`, 1.77%.
Regarding `Cc1ccc(NC(=O)NC(C)c2nc[nH]n2)cc1Cl` (stereo not drawn), the cytotoxicity at 10 µM was -2.06%.
Take `O=C(CNc1cc2c(cc1Cl)OCCCO2)NCc1ccc(F)cc1`: the cytotoxicity at 10 µM is 0.854%.
Then `COc1ccc(CCNC(=O)Nc2cc(C)nn2C)cc1`, with -2.87%; and `CC(NC(=O)N(C)Cc1cnn(C)c1)c1nncn1C` (stereo not drawn), with -3.03%; and `COc1ccc(CNC(=O)Nc2ccc(CN3CCOC3=O)cc2)cc1`, with -1.44%.
As to `CCCn1nc2c(cc1=O)CN(CC(=O)Nc1cc(C)no1)CC2`, the cytotoxicity at 10 µM was -4.59%.
In the case of `COCCCNC(=O)CN(C)Cc1ccc(F)cc1Cl`, the cytotoxicity at 10 µM is -7.33%.
Regarding `CCCNC(=O)COc1ccc(-c2ccccc2)nc1`, the cytotoxicity at 10 µM came out at 6.16%.
Consider `Cc1nc(CNC(=O)NC2CCN(c3ncccn3)CC2)cs1`, for which the cytotoxicity at 10 µM is -141%.
In the case of `O=C(c1ccc(=O)[nH]n1)N1CCCC1CCc1ccccc1` (stereo not drawn) it was 8.89%; in that of `CC(=O)Nc1nc(C(=O)NCCOc2ccccc2F)cs1`, -6.19%.
As to `CCc1nc(COc2ccc(N(C)C(C)=O)cc2)no1`, the cytotoxicity at 10 µM was -0.408%.
`CN(C)C(=O)CN1CCCc2c(F)cc(Br)cc21`: the cytotoxicity at 10 µM was -0.682%.
`O=C(CSc1nnc[nH]1)NCc1cccs1`: the cytotoxicity at 10 µM amounted to 0.284%.
In the case of `CCc1cnc(CNC(=O)NC2CCN(C3CCCC3)CC2)s1` it was -1.06%; in that of `Cc1noc(C)c1CCc1nc(C2CCOC2)no1` (stereo not drawn), -4%; in that of `CSCCC(NC(N)=O)C(=O)N1CCC(Cc2ccccc2)CC1` (stereo not drawn), 1.28%.
Regarding `COc1cccc2c1CCN(C(=O)NCc1nnc3ccccn13)C2`, the cytotoxicity at 10 µM amounted to 0.67%.
Regarding `CN(CCn1cccn1)S(=O)(=O)c1cccc(F)c1C#N`, the cytotoxicity at 10 µM stood at 3.41%.
With `CC(C)n1cnnc1CN(C)Cc1ccc(CO)o1`, the cytotoxicity at 10 µM worked out at 3.68%.
Turning to `CN1CCCCC1Cc1nc2c(cc1C(N)=O)CCC2` (stereo not drawn), the cytotoxicity at 10 µM was -9.55%.
As for `CC(NS(C)(=O)=O)C(=O)N(C)Cc1csc(-c2cccs2)n1` (stereo not drawn), the cytotoxicity at 10 µM is -0.525%.
For the compound `O=C1NCCCCC1NC(=O)C1(Oc2ccc(Cl)cc2)CCNCC1` (stereo not drawn), the cytotoxicity at 10 µM was -6.21%.
For `CC(C)=CCCC(C)CN1CCC(n2cc(C(C)(C)O)nn2)CC1` (stereo not drawn), the cytotoxicity at 10 µM is -2.27%.
On to `O[C@H]1[C@H](n2cc(-c3ccccn3)nn2)c2ccccc2C12CCNCC2`, for which the cytotoxicity at 10 µM was -11.5%.
Regarding `COc1cc(N[C@@H](Cc2ccccc2)C(N)=O)ncn1`, the cytotoxicity at 10 µM was determined as 10.1%.
In the case of `Cc1ccc2ncccc2c1CN1CC[C@H](N(C)C)[C@H](CCC(=O)O)C1` it was -148%; in that of `O=C1CN(C(=O)c2cc(-c3ccco3)nc3c(Cl)cccc23)CCN1`, -5.2%; in that of `Cc1ccc(S(=O)(=O)NCC2CNCCOC2)cc1Cl` (stereo not drawn), 0.858%.
For `COCCNC(=O)[C@H]1C[C@@](CC(C)C)(C(=O)O)N(C)[C@H]1c1cccnc1`, the cytotoxicity at 10 µM was -6.16%.
Then `Cc1cc(C2CCC2)nc(NCCC23CCCN2CCC3)n1`, with 0.414%; and `CCc1cnc(NCC(c2cccnc2)N2CCOCC2)nc1` (stereo not drawn), with 9.6%.
Consider `O=C(Nc1ccccc1OCCc1ccccn1)N1CCOCC1`, for which the cytotoxicity at 10 µM was determined as 3.18%.
Consider `CC(=O)N1CCCC(C(=O)NCc2noc(Cc3ccccc3)n2)C1` (stereo not drawn), for which the cytotoxicity at 10 µM came to 3.02%.
As for `O=C(c1cnc(COc2ccccc2)nc1O)N1CCC(F)(F)CC1`, the cytotoxicity at 10 µM was -3.11%.
As for `CNC(=O)C1CCN(c2ncc3c(n2)CCN3c2ccccc2)C1` (stereo not drawn), the cytotoxicity at 10 µM was -10.1%.
`CN(Cc1cnc(N)nc1)C(=O)C1CC(=O)N(Cc2ccncc2)C1` (stereo not drawn): the cytotoxicity at 10 µM is 0%.
In the case of `COc1cccc(-c2c[nH]c(C)n2)c1F`, the cytotoxicity at 10 µM was -3.29%.
In the case of `O=C1CCC2(CCN(Cc3cscn3)CC2)CN1CCCO`, the cytotoxicity at 10 µM is -5.26%.
In the case of `O=C(Cn1nc2ccccc2n1)N1CCCC(O)(CN2CCCC2)C1` (stereo not drawn) it was -10.4%.
For the compound `CCCn1ccnc1CN1C[C@@H](NC(C)=O)[C@H](c2ccc(OC)cc2)C1`, the cytotoxicity at 10 µM is 0.344%.
Turning to `CC(C)=CCCC(C)CN1CCC(n2cc(CO)nn2)CC1` (stereo not drawn), the cytotoxicity at 10 µM is -6.37%.
In the case of `C[C@@H]1CN(Cc2ccc(C(F)(F)F)cc2F)CC[C@]1(C)O` it was 4.54%.
Regarding `COc1ccc2c(C)c(C(=O)NC3CCOCC3)oc2c1`, the cytotoxicity at 10 µM was 15.2%.
In the case of `O=C(CSc1ccccc1)N1CCc2c(ncnc2N2CCOCC2)C1` it was -7.15%; in that of `CC(C)c1cc(C(=O)N2CCN(c3ccncc3)CC2)n(C)n1`, -3.5%.
As for `COc1cccc2c1OCC(CNC(=O)CN(C)C1CCCC1)C2` (stereo not drawn), the cytotoxicity at 10 µM is -147%.
Take `CNc1ncc(CN(C)C(=O)[C@@]23CNC[C@@H]2CN(C2CCCC2)C3)cn1`: the cytotoxicity at 10 µM is 0.153%.
In the case of `Cc1nccc(-c2ccccc2)c1C(=O)N1CCC2(CN(C)C(=O)O2)C1` (stereo not drawn) it was 4.77%; in that of `COC[C@@H]1CCCN1C(=O)c1cc(-c2cccc(OC)c2)n[nH]1`, 6.6%; in that of `COc1ccc2c(c1)OCC(Cc1ccc(N)cn1)C2` (stereo not drawn), -1.91%.
For `CC(C)(C)n1ccc(C(=O)N2CCCC(c3ccc(C(=O)O)cc3)C2)c1` (stereo not drawn), the cytotoxicity at 10 µM was 1.31%.
In the case of `O=C(Nc1ccc(F)cc1)C1CNCCN1C(=O)CCO` (stereo not drawn), the cytotoxicity at 10 µM was determined as 1.93%.
With `Cc1ccc([C@H]2CN(C(=O)CC3CCC3)C[C@@H]2N)o1`, the cytotoxicity at 10 µM was 5.89%.
On to `c1csc(N2CCN(Cc3cc4n(n3)CCNC4)CC2)n1`, for which the cytotoxicity at 10 µM was -3.59%.
`O=C(COCc1ccccc1)N1CCC(OCc2cccnc2)CC1`: the cytotoxicity at 10 µM was determined as 4.41%.
On to `COC1CCN(C(=O)Nc2cc(C(F)(F)F)c[nH]c2=O)CC1`, for which the cytotoxicity at 10 µM was 4.1%.
For `COc1cccc(COCC(=O)N2CCCN(CC(N)=O)CC2)c1`, the cytotoxicity at 10 µM is -7.04%.
For the compound `O=C(CCN1CCOC(Cn2cccn2)C1)NC1CCCCC1` (stereo not drawn), the cytotoxicity at 10 µM is -6.28%.
In the case of `CC(Cn1cccn1)NC(=O)NCc1ccc(C(N)=O)cc1` (stereo not drawn), the cytotoxicity at 10 µM is -3.2%.
Turning to `CCn1ccnc1CN1CCN(CC(O)c2cccc(F)c2)CC1` (stereo not drawn), the cytotoxicity at 10 µM amounted to 0.272%.
Turning to `O=C(c1ccccc1-n1cccn1)N1CCC(Nc2cccnn2)CC1`, the cytotoxicity at 10 µM is -15.9%.
Consider `CCOc1ncccc1C(=O)N1CCCC(c2nncn2C)C1` (stereo not drawn), for which the cytotoxicity at 10 µM was -8.47%.
For `CN(Cc1ccsc1)C(=O)CN1CCCCC1Cn1cccn1` (stereo not drawn), the cytotoxicity at 10 µM is -1.07%.
Consider `CN(C)[C@@H]1CCN(c2ncc(F)cn2)[C@H]1Cc1ccccc1`, for which the cytotoxicity at 10 µM was -1.65%.
On to `COCC1CN(Cc2ccc(C)o2)Cc2nnn(C)c21` (stereo not drawn), for which the cytotoxicity at 10 µM is -4.53%.
`O=C([C@@H]1CCO[C@@H]2CCN(CCc3ccccc3)C[C@@H]21)N1CCCC1`: the cytotoxicity at 10 µM is -3.06%.
With `COc1c(CNC2(c3noc(C)n3)CCC2)c(C(C)C)nn1C`, the cytotoxicity at 10 µM was 2.08%.
For the compound `N#Cc1cccc(CN2Cc3nccn3CC(COCC3CC3)C2)c1` (stereo not drawn), the cytotoxicity at 10 µM was -127%.
For the compound `Cc1nn(C)cc1C(=O)N1C[C@@H]2CC[C@H]1CN(S(=O)(=O)N(C)C)C2`, the cytotoxicity at 10 µM stood at 19.8%.
In the case of `COCCN1C[C@@H]2CC[C@H]1CN(Cc1ccc3ccccc3n1)C2`, the cytotoxicity at 10 µM was -11.3%.
